Laboratory results: ChEMBL document CHEMBL4513216, “Probing the Open Global Health Chemical Diversity Library for Multistage-Active Starting Points for Next-Generation Antimalarials” (ACS Infect Dis, 2020)

Test: Toxicity liver stage against HepG2, at 10uM
Format: cell-based
Parameters: test concentration 10 uM, cell line HepG2-A16-CD81EGFP
Details: human, HepG2-A16-CD81EGFP cells; read-out: INHIBITION
Outline: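 Uninfected HepG2-A16-CD81EGFP cells, 3 × 10^3 per well, 1536-well, plated on prespotted compound at 10 μM final, parasite-free screening media added to match infected plates; puromycin 10 μM positive, DMSO 0.5% negative; run in parallel with 48 h PbLuc assay at 37 °C, 5% CO2; viability by CellTiter-Glo luminescence, normalized to controls.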

**Q.** With COc1ccccc1C(=O)Nc1ccc([C@@H](O)[C@H]2COCC(=O)N2)cc1 as the compound, how does the cytotoxicity at 10 µM read?
**A.** The cytotoxicity at 10 µM was 1.17%.

**Q.** For CN1C[C@@H](NC(=O)C2CC2)C[C@H]1c1nc(-c2cnccn2)no1, which cytotoxicity at 10 µM is on record?
**A.** The cytotoxicity at 10 µM was 0.611%.

**Q.** Which cytotoxicity at 10 µM does the source give for O=C(NCCO)c1cc(-c2ccc3c(c2)CCO3)n[nH]1 here?
**A.** The cytotoxicity at 10 µM was -11.9%.

**Q.** With COCCNc1nc(N2CCCC2)nc2nccnc12 as the compound, how does the cytotoxicity at 10 µM read?
**A.** Its cytotoxicity at 10 µM is 0.649%.

**Q.** With COc1ccc(NC(=O)c2nc(C)sc2C(C)C)cn1 as the compound, how does the cytotoxicity at 10 µM read?
**A.** The cytotoxicity at 10 µM was 0.847%.

**Q.** For Cn1c(CN2CCOCC2)cc(=O)c(O)c1CN1CCCC1, which cytotoxicity at 10 µM is on record?
**A.** The cytotoxicity at 10 µM was -1.07%.

**Q.** Which cytotoxicity at 10 µM does the source give for COc1ncccc1C(=O)N1CC(c2nc(-c3cccs3)no2)C1 here?
**A.** The cytotoxicity at 10 µM was -21.5%.

**Q.** With Cc1nccn1-c1ccc(=O)n(CCNC(=O)c2ccccn2)n1 as the compound, how does the cytotoxicity at 10 µM read?
**A.** Its cytotoxicity at 10 µM is -11.3%.

**Q.** With CC(=O)N1CCc2[nH]c(=O)ccc2C1 as the compound, how does the cytotoxicity at 10 µM read?
**A.** Its cytotoxicity at 10 µM is 0.351%.

**Q.** With O=C1Nc2ccccc2C1C1CCN(C(=O)C2CC2)CC1 (stereo not given) as the compound, how does the cytotoxicity at 10 µM read?
**A.** Its cytotoxicity at 10 µM is -1.24%.

**Q.** With O=C(C1CCCC1)N1C[C@@H]2CCNC[C@@H]21 as the compound, how does the cytotoxicity at 10 µM read?
**A.** The cytotoxicity at 10 µM was -0.155%.

**Q.** Which cytotoxicity at 10 µM does the source give for CCOCc1cnc2n1CCN(C(=O)C1=CCCC1)C2C (stereo not given) here?
**A.** Its cytotoxicity at 10 µM is -2.42%.

**Q.** For CN(C)CC(=O)N1C[C@@H](Oc2ccccn2)[C@H]2OCCC[C@H]21, which cytotoxicity at 10 µM is on record?
**A.** The cytotoxicity at 10 µM was 9.11%.

**Q.** Which cytotoxicity at 10 µM does the source give for CCc1ccc(-n2nnc(C(=O)O)c2-c2ccncc2)cc1 here?
**A.** Its cytotoxicity at 10 µM is 3.02%.

**Q.** With O=C(Cn1ccc2ccc(F)cc21)NCc1ccc(C(=O)O)cc1 as the compound, how does the cytotoxicity at 10 µM read?
**A.** Its cytotoxicity at 10 µM is 6.86%.

**Q.** With O=C(COc1coc(CN2CCOCC2)cc1=O)c1ccc(Cl)cc1 as the compound, how does the cytotoxicity at 10 µM read?
**A.** The cytotoxicity at 10 µM was -10.6%.

**Q.** With Cn1ncc(C(=O)O)c1C(=O)Nc1nc2ccc(Br)cc2s1 as the compound, how does the cytotoxicity at 10 µM read?
**A.** Its cytotoxicity at 10 µM is 12.5%.

**Q.** For Cn1ncc(Cl)c1C(=O)NCCN1CCC(O)(c2ccc(F)cc2)CC1, which cytotoxicity at 10 µM is on record?
**A.** The cytotoxicity at 10 µM was 4.71%.

**Q.** Which cytotoxicity at 10 µM does the source give for Cc1cc(N2CCN(C(=O)c3cccnc3)CC2)nc(C)n1 here?
**A.** The cytotoxicity at 10 µM was 4.28%.

**Q.** With NC(=O)c1cn[nH]c1C1CCCN1C(=O)c1ccccc1 (stereo not given) as the compound, how does the cytotoxicity at 10 µM read?
**A.** The cytotoxicity at 10 µM was 0.00505%.

**Q.** For CCC(CN1CCCC1)NC(=O)Cc1c(C)[nH]c2cc(C)cc(C)c12 (stereo not given), which cytotoxicity at 10 µM is on record?
**A.** The cytotoxicity at 10 µM was 2.73%.

**Q.** With CCC(CN1CCOCC1)NC(=O)Cc1c(C)[nH]c2cc(C)cc(C)c12 (stereo not given) as the compound, how does the cytotoxicity at 10 µM read?
**A.** The cytotoxicity at 10 µM was 19.6%.

**Q.** For CC(C)c1ncc(CN2CCOC(C(=O)Nc3ccccc3)C2)cn1 (stereo not given), which cytotoxicity at 10 µM is on record?
**A.** Its cytotoxicity at 10 µM is -25.3%.

**Q.** Which cytotoxicity at 10 µM does the source give for Cc1ccc(-c2cc(N)c(=O)n(CC(=O)NC3CCCC3)n2)s1 here?
**A.** Its cytotoxicity at 10 µM is -20.3%.

**Q.** For CC(=O)N1CCCC(Cc2cnc(C(=O)N3CCC(C)CC3)cn2)C1 (stereo not given), which cytotoxicity at 10 µM is on record?
**A.** The cytotoxicity at 10 µM was 4.82%.

**Q.** With CC(C)Nc1nnc(SCc2nnc(C(C)(C)C)o2)s1 as the compound, how does the cytotoxicity at 10 µM read?
**A.** The cytotoxicity at 10 µM was -0.386%.

**Q.** With O=c1oc(-c2cccs2)nn1CC1(O)CCCCC1 as the compound, how does the cytotoxicity at 10 µM read?
**A.** Its cytotoxicity at 10 µM is 8.52%.

**Q.** Which cytotoxicity at 10 µM does the source give for CC(C)c1nc(C2CCCN2C(=O)c2cc(Cl)c[nH]2)no1 (stereo not given) here?
**A.** Its cytotoxicity at 10 µM is 0.585%.

**Q.** With N#Cc1ccc(S(=O)(=O)NC(=O)C2CC(c3ccccc3)=NO2)cc1 (stereo not given) as the compound, how does the cytotoxicity at 10 µM read?
**A.** Its cytotoxicity at 10 µM is 0.462%.

**Q.** For COCC(O)CN1CCC(NC(=O)c2cccc(C)c2)CC1 (stereo not given), which cytotoxicity at 10 µM is on record?
**A.** Its cytotoxicity at 10 µM is 1.44%.

**Q.** Which cytotoxicity at 10 µM does the source give for O=C(NCCNc1ncccn1)NCCSC(F)(F)F here?
**A.** Its cytotoxicity at 10 µM is 5.81%.

**Q.** For CSC(C)C(=O)NS(=O)(=O)CCc1ccccc1 (stereo not given), which cytotoxicity at 10 µM is on record?
**A.** The cytotoxicity at 10 µM was 2.88%.

**Q.** With Cc1cc(NC(=O)NC(C)CO)ccc1OCC(F)(F)F (stereo not given) as the compound, how does the cytotoxicity at 10 µM read?
**A.** Its cytotoxicity at 10 µM is 5.2%.

**Q.** Which cytotoxicity at 10 µM does the source give for CC(C)(C)c1nc(CNc2cc3c(cc2Cl)NC(=O)CO3)no1 here?
**A.** Its cytotoxicity at 10 µM is -0.438%.

**Q.** With N#Cc1cccc(OCc2ccoc2C(=O)N2CCCCCC2)c1 as the compound, how does the cytotoxicity at 10 µM read?
**A.** The cytotoxicity at 10 µM was 9.91%.

**Q.** Which cytotoxicity at 10 µM does the source give for CSc1ccc(C(C)NC(=O)c2cc(C)on2)cc1 (stereo not given) here?
**A.** The cytotoxicity at 10 µM was 6.01%.

**Q.** With CC(=O)c1ccc(C(=O)NCc2ccnc(N(C)C)n2)cc1 as the compound, how does the cytotoxicity at 10 µM read?
**A.** Its cytotoxicity at 10 µM is 0.69%.

**Q.** With Cc1cc(C)cc(N(C)S(=O)(=O)c2cc3c(c(C(=O)O)c2)OCCO3)c1 as the compound, how does the cytotoxicity at 10 µM read?
**A.** The cytotoxicity at 10 µM was -4.02%.

**Q.** Which cytotoxicity at 10 µM does the source give for Cn1cc(C(=O)CC2CCCN2C(=O)c2ccc(Cl)cn2)cn1 (stereo not given) here?
**A.** The cytotoxicity at 10 µM was -9.23%.

**Q.** With CCNC(=O)NC(=O)CNC(C)(CC)c1nccs1 (stereo not given) as the compound, how does the cytotoxicity at 10 µM read?
**A.** Its cytotoxicity at 10 µM is 7.93%.

**Q.** Which cytotoxicity at 10 µM does the source give for O=c1[nH]c(CN2CCN(CC(F)(F)F)CC2)nc2ccccc12 here?
**A.** The cytotoxicity at 10 µM was 10.2%.

**Q.** Which cytotoxicity at 10 µM does the source give for CCc1nc(CCNC(=O)NC2CCN(C(C)C)C2)sc1C (stereo not given) here?
**A.** Its cytotoxicity at 10 µM is -7.63%.

**Q.** With CC(C(=O)Nc1ccc(Cl)cn1)N1CCc2nn(C)c(=O)cc2C1 (stereo not given) as the compound, how does the cytotoxicity at 10 µM read?
**A.** Its cytotoxicity at 10 µM is 4.81%.

**Q.** For CS(=O)(=O)c1ccc(OCCNCc2cccc(Cl)c2)cc1, which cytotoxicity at 10 µM is on record?
**A.** The cytotoxicity at 10 µM was -4.43%.

**Q.** With CCc1csc(C2CCCN(C(=O)c3ccncc3)C2)n1 (stereo not given) as the compound, how does the cytotoxicity at 10 µM read?
**A.** Its cytotoxicity at 10 µM is 5.9%.

**Q.** With CC(C)(CNC(=O)C(C)(C)c1ccccc1F)C(N)=O as the compound, how does the cytotoxicity at 10 µM read?
**A.** The cytotoxicity at 10 µM was 6.38%.

**Q.** Which cytotoxicity at 10 µM does the source give for Cc1noc(CNc2cccc(C(=O)N3CCCC(O)C3)c2)n1 (stereo not given) here?
**A.** Its cytotoxicity at 10 µM is -0.961%.

**Q.** With O=C(NCCO)NCC(c1ccccc1)N1CCc2sccc2C1 (stereo not given) as the compound, how does the cytotoxicity at 10 µM read?
**A.** Its cytotoxicity at 10 µM is 1.96%.

**Q.** For CC(NC(=O)Nc1nccs1)c1ccncc1 (stereo not given), which cytotoxicity at 10 µM is on record?
**A.** Its cytotoxicity at 10 µM is -9.98%.

**Q.** With Cc1nc(NC(=O)COCC(F)(F)F)ccc1Br as the compound, how does the cytotoxicity at 10 µM read?
**A.** Its cytotoxicity at 10 µM is 9.44%.

**Q.** With CN(CC(=O)NCC(=O)Nc1ccc(F)cc1)Cc1cccs1 as the compound, how does the cytotoxicity at 10 µM read?
**A.** Its cytotoxicity at 10 µM is 0.369%.

**Q.** Which cytotoxicity at 10 µM does the source give for N#Cc1cccc(S(=O)(=O)NC(=O)COCC(F)(F)F)c1 here?
**A.** The cytotoxicity at 10 µM was -0.828%.

**Q.** For CNC(=O)c1cccnc1N1CCC(OCc2ccccc2)CC1, which cytotoxicity at 10 µM is on record?
**A.** Its cytotoxicity at 10 µM is 2.49%.

**Q.** With CCN(Cc1cccc(F)c1)c1ccc2nnnn2n1 as the compound, how does the cytotoxicity at 10 µM read?
**A.** Its cytotoxicity at 10 µM is 15.4%.

**Q.** Which cytotoxicity at 10 µM does the source give for N#Cc1ccc(NCCCOCC2CCCO2)c(F)c1 (stereo not given) here?
**A.** The cytotoxicity at 10 µM was 0.536%.
